Data as given in ChEMBL document CHEMBL1143208, “Structure and property based design of factor Xa inhibitors: biaryl pyrrolidin-2-ones incorporating basic heterocyclic motifs” (Bioorg Med Chem Lett, 2008).

Legend:
[1] = Distribution coefficient, log D of the compound; type: physicochemical; conditions: chromatographic hydrophobicity index (CHI) at pH 7.4
Outline: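 Measured hydrophobicity expressed as a chromatographic hydrophobicity index (CHI) logD at pH 7.4.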

[2] = Oral bioavailability in Sprague-Dawley rat; type: ADME, organism-based; conditions: in vivo
Outline: (§1)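 Male Sprague–Dawley rats dosed intravenously and orally, with pharmacokinetic parameters derived from both routes.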

[3] = Plasma clearance in Sprague-Dawley rat; type: ADME, organism-based; outline: as §1
[4] = Half life in Sprague-Dawley rat; type: ADME, organism-based; conditions: in vivo; outline: as §1
[5] = Volume of distribution at steady state in Sprague-Dawley rat; type: ADME, organism-based; conditions: in vivo, read-out: Vdss; outline: as §1
[6] = Dissociation constant, pKa of the compound; type: physicochemical

A logD [1] of 2.75 was found for `CN(C)Cc1nccn1-c1ccc(N2CCC(NS(=O)(=O)c3ncc(-c4ccc(Cl)s4)s3)C2=O)c(F)c1` (configuration not stated) in this work.
A logD [1] of 1.82 was found for `CN(C)Cc1cn(-c2ccc(N3CCC(NS(=O)(=O)c4cc5ccc(Cl)cc5s4)C3=O)c(F)c2)cn1` (configuration not stated) in this work.
A logD [1] of 2.58 was found for `CN(C)Cc1nccn1-c1ccc(N2CCC(NS(=O)(=O)c3cc4ccc(Cl)cc4s3)C2=O)c(F)c1` (configuration not stated) in this work.
A logD [1] of 2.55 was found for `CN(C)Cc1nccn1-c1ccc(N2CCC(NS(=O)(=O)c3ccc4cc(Cl)ccc4c3)C2=O)c(F)c1` (configuration not stated) in this work.
A logD [1] of 2.2 was found for `C/C(=C\S(=O)(=O)NC1CCN(c2ccc(-n3ccc(CN(C)C)n3)cc2F)C1=O)c1ccc(Cl)s1` (configuration not stated) in this work.
A logD [1] of 1.76 was found for `CN(C)Cc1nccn1-c1ccc(N2CCC(NS(=O)(=O)c3ccc4[nH]cc(Cl)c4c3)C2=O)c(F)c1` (configuration not stated) in this work.
A logD [1] of 3.35 was found for `CN(C)Cc1ccnn1-c1ccc(N2CCC(NS(=O)(=O)c3cc4ccc(Cl)cc4s3)C2=O)c(F)c1` (configuration not stated) in this work.
A logD [1] of 2.48 was found for `CCN(C)Cc1nccn1-c1ccc(N2CCC(NS(=O)(=O)/C=C/c3ccc(Cl)s3)C2=O)c(F)c1` (configuration not stated) in this work.
A bioavailability [2] of 16%, a logD [1] of 2.44 and a clearance [3] of 18 mL/min/kg were found for `C/C(=C\S(=O)(=O)NC1CCN(c2ccc(-n3ccnc3CN(C)C)cc2F)C1=O)c1ccc(Cl)s1` (configuration not stated) in this work. The half-life [4] was 48 min and the Vd [5] was 0.7 L/kg.
A logD [1] of 1.7 was found for `CNCc1nccn1-c1ccc(N2CCC(NS(=O)(=O)/C=C/c3ccc(Cl)s3)C2=O)c(F)c1` (configuration not stated) in this work.
A logD [1] of 2.7 was found for `CC(C)N(C)Cc1nccn1-c1ccc(N2CCC(NS(=O)(=O)/C=C/c3ccc(Cl)s3)C2=O)c(F)c1` (configuration not stated) in this work.
A bioavailability [2] of 10%, a logD [1] of 2.32 and a clearance [3] of 39 mL/min/kg were found for `CN(C)Cc1nccn1-c1ccc(N2CCC(NS(=O)(=O)CCc3ccc(Cl)s3)C2=O)c(F)c1` (configuration not stated) in this work. For the same molecule, the half-life [4] was 48 min and the Vd [5] was 1.1 L/kg.
A logD [1] of 1.64 was found for `C/C(=C\S(=O)(=O)NC1CCN(c2ccc(-n3cnc(CN(C)C)c3)cc2F)C1=O)c1ccc(Cl)s1` (configuration not stated) in this work.
A logD [1] of 1.98 was found for `CN(C)Cc1nccn1-c1ccc(N2CCC(NS(=O)(=O)c3ccc4c(Cl)c[nH]c4c3)C2=O)c(F)c1` (configuration not stated) in this work.
A logD [1] of 2.31 was found for `C/C(=C\S(=O)(=O)NC1CCN(c2ccc(-n3cncc3CN(C)C)cc2F)C1=O)c1ccc(Cl)s1` (configuration not stated) in this work.
A logD [1] of 3.29 was found for `CN(C)Cc1nocc1-c1ccc(N2CCC(NS(=O)(=O)/C=C/c3ccc(Cl)s3)C2=O)c(F)c1` (configuration not stated) in this work.
A logD [1] of 2.59 was found for `CN(C)Cc1nccn1-c1ccc(N2CCC(NS(=O)(=O)c3cc4cc(Cl)ccc4s3)C2=O)c(F)c1` (configuration not stated) in this work.
A logD [1] of 2.28 and a pKa [6] of 5.75 were found for `O=C1C(NS(=O)(=O)/C=C/c2ccc(Cl)s2)CCN1c1ccc(-n2ccnc2CN2CCOCC2)cc1F` (configuration not stated) in this work.
A logD [1] of 2.21 and a pKa [6] of 7.95 were found for `O=C1C(NS(=O)(=O)/C=C/c2ccc(Cl)s2)CCN1c1ccc(-n2ccnc2CN2CCCC2)cc1F` (configuration not stated) in this work.
A bioavailability [2] of 52%, a logD [1] of 2.54 and a clearance [3] of 13 mL/min/kg were found for `CN(C)Cc1nccn1-c1ccc(N2CCC(NS(=O)(=O)/C=C/c3ccc(Cl)s3)C2=O)c(F)c1` (configuration not stated) in this work. It also gave a pKa [6] of 7.26, a half-life [4] of 60 min and a Vd [5] of 0.6 L/kg.
A logD [1] of 2.58 was found for `O=C1C(NS(=O)(=O)/C=C/c2ccc(Cl)s2)CCN1c1ccc(-n2ccnc2CN2CCC(F)C2)cc1F` (configuration not stated) in this work.
A logD [1] of 2.4 was found for `CN(C)Cc1ccn(-c2ccc(N3CCC(NS(=O)(=O)c4cc5ccc(Cl)cc5s4)C3=O)c(F)c2)n1` (configuration not stated) in this work.
